# GRIN3A LBD mod – NR3A (human) ligand-binding domain modulation. NR3A LBD differential scanning fluorimetry, Tm shift; 0% = protein alone, 100% = glycine-bound protein. Tm shift relative to glycine control, % at 25 µM. AID 1259313. 340,000 compounds, 2.5% hits;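 active = melting temperature shift of at least 10% of the positive control shift, at one fixed dose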
# PAFAH1B2 FP inh – PAFAH1B2 (human) inhibition; recombinant PAFAH1B2, FP-rhodamine activity probe, fluorescence polarization; inhibition, % at 3.39 µM; 340,000 compounds, 1.2% hits;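 active = inhibition above the mean of all tested compounds plus 3 SD, cut at about 24% in these data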;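 note: 0% = enzyme with DMSO and 100% = wells lacking PAFAH1B2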
# UCH37 inh – human UCH37 deubiquitinating enzyme inhibition | Q9Y5K5 | purified proteasome/UCH37, Ub-AMC cleavage fluorescence | inhibition, % (test concentration not listed) | 330,000 compounds, 0.33% hits;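 active = mean inhibition over replicate wells above about 20%, limit read from the data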;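 note: 0% = compound-free wells with enzyme and 100% = wells lacking proteasome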
# Target sequence (Q9Y5K5 whole entry, looked up): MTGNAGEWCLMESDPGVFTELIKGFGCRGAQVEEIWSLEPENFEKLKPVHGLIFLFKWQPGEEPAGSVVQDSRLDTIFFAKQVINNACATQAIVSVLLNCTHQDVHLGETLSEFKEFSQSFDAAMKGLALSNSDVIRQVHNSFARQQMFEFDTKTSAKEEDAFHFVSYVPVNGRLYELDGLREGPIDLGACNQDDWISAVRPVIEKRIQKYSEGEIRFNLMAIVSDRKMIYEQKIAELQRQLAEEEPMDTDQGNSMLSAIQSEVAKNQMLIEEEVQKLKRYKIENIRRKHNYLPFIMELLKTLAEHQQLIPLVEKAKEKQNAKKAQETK
#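 assay system = human UCH37 enzyme supplied as purified proteasome complex | amount = proteasome at 0.15 nM in the dispensed enzyme solution | schedule = 30 min compound-proteasome preincubation then 25 min substrate reaction, room temperature | measured by = fluorescence, ex 355 nm, em 460 nm | benchmarks = no-proteasome wells (full inhibition) and compound-free wells (no inhibition)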
# PAFAH1B3 inh – inhibitors of human PAFAH1B3; recombinant PAFAH1B3, FP-rhodamine probe, fluorescence polarization; AID 492972; 340,000 compounds, 0.28% hits; inhibition, % at 3.39 µM;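 active = inhibition above the screen-wide average of all tested compounds plus 3 SD, cut at about 25% in these data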;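 note: 0% = enzyme with DMSO only and 100% = wells lacking PAFAH1B3 protein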
# Target sequence (Q15102 whole entry, looked up): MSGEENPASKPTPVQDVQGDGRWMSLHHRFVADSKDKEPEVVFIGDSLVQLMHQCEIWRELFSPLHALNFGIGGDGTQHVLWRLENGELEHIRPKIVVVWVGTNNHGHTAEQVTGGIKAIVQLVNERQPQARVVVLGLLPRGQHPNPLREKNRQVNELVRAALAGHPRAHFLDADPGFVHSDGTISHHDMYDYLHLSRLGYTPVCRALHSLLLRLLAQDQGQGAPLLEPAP
# PAFAH2 inh – PAFAH2 (human) inhibition; recombinant PAFAH2, FP-rhodamine activity probe, fluorescence polarization; inhibition, % at 3.39 µM; 340,000 compounds, 0.99% hits; AID 492956;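 active = inhibition above the mean over all tested compounds plus 3 SD, cut at about 30% in these data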;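 note: inhibitors block probe labeling of enzyme so polarization drops; 0% = enzyme with DMSO and 100% = wells lacking PAFAH2 protein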
# pPAFAH FP inh – inhibitors of human plasma PAF acetylhydrolase (pPAFAH) | Q13093 | recombinant pPAFAH, FP-rhodamine probe fluorescence polarization | inhibition, % at 3.39 µM | 330,000 compounds, 1.5% hits;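 active = inhibition above the mean inhibition across the screen plus 3 SD, cut at about 25% in these data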;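 note: inhibitors block binding of the rhodamine activity-based probe so polarization drops; 0% = enzyme with DMSO and 100% = wells lacking pPAFAH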
# pPAFAH FP conf – confirmation of human plasma PAF acetylhydrolase (pPAFAH) inhibitors. recombinant pPAFAH, FP-Rh probe fluorescence polarization. 2,300 compounds, 72% hits. shares compounds with pPAFAH FP inh. inhibition, % at 3.39 µM;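 active = mean inhibition of the triplicate above the hit cutoff set for the earlier primary screen, cut at about 25% in these data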;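 note: 0% = enzyme with DMSO and 100% = wells lacking pPAFAH enzyme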
# * hit, by the source's call; . = no result shown. Only some compounds are listed: those with a hit (about 4.8% of all), similar ones and a draw of the others.
SMILES,GRIN3A LBD mod,PAFAH1B2 FP inh,UCH37 inh,PAFAH1B3 inh,PAFAH2 inh,pPAFAH FP inh,pPAFAH FP conf
CCC(=NNc1ccccc1Cl)c1cnnc(-c2ccccc2)n1,.,.,5,.,.,.,.
Cc1ccc(OCC(=O)NN=Cc2ccc(O)c([N+](=O)[O-])c2)c([N+](=O)[O-])c1,.,.,4,.,.,.,.
CCOc1ccc(C2OC34CCCCC3C(C#N)(C#N)C2(C#N)C(=N)O4)cc1OC (centres undefined),-4,37*,-126,43*,46*,42*,1
Cc1cc2oc(=O)cc(CN(C)Cc3cccc(F)c3)c2cc1C,-1,16,3,5,-1,4,.
O=C(O)c1ccccc1Nc1cccc(OCc2ccc3ccccc3n2)c1,-19,9,1,7,11,36*,31*
O=C(O)CC1S/C(=N/N=C/c2ccc(-c3ccc(Cl)c([N+](=O)[O-])c3)o2)NC1=O (centres undefined),-2,-2,.,0,7,36*,6
COc1ccccc1NC(=O)c1cc2c(CO)cnc(C)c2oc1=Nc1cc(OC)c(OC)c(OC)c1,0,5,4,16,-1,17,.
O=C(NCCS(=O)(=O)c1ccc(Br)cc1)c1ccccc1,2,6,2,7,-9,3,.
CCOc1ccc(C=NN2C(C)CCCC2C)cc1OC (centres undefined),.,.,-1,.,.,.,.
O=C(COC(=O)CN1C(=O)c2ccccc2C1=O)Nc1ccccc1[N+](=O)[O-],1,6,-3,6,9,-7,.
COc1ccc(CC(=O)NN=Cc2ccc(Cl)s2)cc1OC,.,.,7,.,.,.,.
NC(=NO)c1ccc(NC(=O)c2ccc(Br)o2)cc1,.,.,6,.,.,.,.
COc1ccc(C=N/N=C2/NC(=O)C(c3ccccc3)S2)c(OC)c1 (centres undefined),.,.,10,.,.,.,.
Cc1nc2cc(C(=O)OCC(=O)Nc3cccc(Cl)c3)ccc2n1-c1ccccc1,2,-4,-28,-2,64*,43*,41*
C=C(C)C1CC=C(C)C(=NNC(=O)c2ccc(NC(=O)c3cccc(C)c3)cc2)C1 (centres undefined),.,.,0,.,.,.,.
Cc1cccc(/C=C/C(=O)c2cc(Br)ccc(=O)c2O)c1,-1,3,2,13,34*,50*,22
CN(C)CC/C=C1/c2ccccc2COc2ccc(CC(=O)O)cc21,0,-2,1,-1,0,60*,4
O=C(O)Cc1c[nH]c2cccc(O)c12,0,12,5,19,9,47*,9
Cc1nn(-c2ccccc2)c(N2CCCC2)c1C=NNC(=O)c1ccccc1O,.,.,-6,.,.,.,.
N#C/C(=N\Nc1cccc(C(F)(F)F)c1)C(=O)c1csc(-c2cccnc2)n1,11*,6,.,10,16,45*,63*
O=C(O)c1cc(-c2ccco2)nn1-c1ccc(Cl)cc1,-2,6,-2,1,9,.,.
Nc1c(-c2cccc(Cl)c2)cnn1-c1ccccc1,-14,3,2,-3,2,8,.
COc1cccc(N2C(=O)CC(Nc3ccc(N4CCOCC4)cc3)C2=O)c1 (centres undefined),-4,6,2,5,33*,39*,0
O=S(=O)(Nc1cc(S(=O)(=O)N2CCCC2)ccc1O)c1ccc(Cl)s1,-6,3,-1,6,1,.,.
CC[C@]12c3[nH]c4cc(CCC(=O)N(C)C)ccc4c3CCN1C(=O)[C@@H](CC(=O)NCCN1CCOCC1)C[C@@H]2C(=O)N1CCN(C(=O)C2CC2)CC1,-1,3,2,3,3,5,.
SMILES,GRIN3A LBD mod,PAFAH1B2 FP inh,UCH37 inh,PAFAH1B3 inh,PAFAH2 inh,pPAFAH FP inh,pPAFAH FP conf
Cc1cc(S(=O)(=O)N2CCCC2)ccc1OCC(=O)Nc1ccc(C(N)=O)cc1,0,-1,-2,4,3,50*,4
Cc1ccccc1S(=O)(=O)Cc1ccc(C(=O)NCCCN2CCCC2)o1,0,5,2,0,-8,35*,0
COCCCNc1c2c3c(cccc3[nH]c1=O)C(=O)c1ccccc1-2,-360,109*,1,134*,136*,106*,84*
CC(/C=C1\SC(=S)N(c2ccc(C(=O)O)cc2)C1=O)=C\c1ccccc1,4,2,.,4,10,35*,28*
CC(C)=CCc1c(O)cc2oc3c(CC=C(C)C)c(O)c(O)c(CC=C(C)C)c3c(=O)c2c1O,6,11,9,30*,-16,59*,56*
O=C(Nc1nc2ccccc2s1)C1CCCO1 (centres undefined),-2,4,4,3,6,-1,.
O=C(O/N=C(\c1ccccc1)c1ccncc1)c1ccccc1Cl,0,88*,.,9,25,45*,23
Fc1ccc(-[n+]2nc(Nc3ccccc3)sc2-c2c(Cl)cccc2Cl)cc1,-2,1,4,5,9,51*,22
CC(C)=CCc1c2c(c(O)c3c(=O)c4c(oc13)-c1cc(O)c(O)cc1OC4C=C(C)C)C=CC(C)(C)O2 (centres undefined),22*,.,4,.,.,37*,52*
COc1ccccc1C(=O)NCC(=O)OCC(=O)Nc1ccc2[nH]c(=O)[nH]c2c1,4,3,5,3,-5,39*,1
COc1cccc(C=NNC(=O)c2ccccc2N(Cc2ccccc2)S(=O)(=O)c2ccccc2)c1OC,.,.,0,.,.,.,.
Cc1cc(O)c(C=O)c2c1C(=O)Oc1c(CO)c(O)c3c(c1O2)C(O)OC3=O (centres undefined),1,3,.,33*,48*,89*,27*
Cc1ccc(OCC(=O)N/N=C/C=C/c2ccco2)cc1,-3,-2,.,-1,9,51*,17
Cc1ccc(CN2CC(C(=O)Nc3nnc(SCc4c(Cl)cccc4Cl)s3)CC2=O)cc1 (centres undefined),1,-1,3,-2,22,17,.
COC(=O)C(=NNc1ccccc1OC)N1CCCc2ccccc21,.,.,3,.,.,.,.
COC1CCN(C(=O)c2ccc3oc(Cc4ccc(Cl)cc4)nc3c2)CC1,-1,5,6,15,9,4,.
Cc1[nH]c(=O)[nH]c(=O)c1C=NNC(=O)[C@H](CC(C)C)NC(=O)OC(C)(C)C,.,.,-4,.,.,.,.
NS(=O)(=O)c1ccc(N=Nc2c(O)c(C(=O)O)cc3ccccc23)cc1,2,3,11,13,16,41*,26*
O=C(COC(=O)c1ccc(O)cc1)Nc1ccc(N2CCCCC2)cc1,2,4,2,4,60*,48*,34*
c1coc(-c2nc(-c3ccco3)c(-c3ccco3)nc2-c2ccco2)c1,-27,45*,-69,47*,73*,100*,43*
CCOc1ccc2[nH]c3c(N4CCN(c5ccccn5)CC4)ncnc3c2c1,-3,9,-59,3,13,44*,13
Cc1oc(C=NNC(=O)CN(c2ccccc2Br)S(C)(=O)=O)cc1Br,.,.,0,.,.,.,.
O=C(Oc1ccc(Oc2ccccc2)cc1)N1CCC(O)CC1,-5,-2,4,1,26,94*,92*
